High-throughput results deposited in PubChem by Broad Institute.
A selection follows.
PGC1a acetyl up: raises PGC1a acetylation signal in U2OS cells. U2OS PGC1a acetylation AlphaScreen, overnight. activation, % at 15.6 µM. 350,000 compounds, 0.21% hits;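 active means every replicate reaching activation of at least 50%, whatever the mean replicate activation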;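 further: hits raise the AlphaScreen acetylation signal above neutral controls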
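detection = AlphaScreen lysate read | assay system = U2OS cells expressing flag-PGC1a plus GCN5 | input = 7000 cells/well | dosing = one concentration | times = compound overnight at 37 °C, each detection step 1 h RT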
An asterisk follows results filed as active.

What do the screens show for `O=C(C[C@@H]1CC[C@@H](NS(=O)(=O)c2ccc(F)cc2)[C@H](CO)O1)N1CCN(c2ccccc2)CC1`?
PGC1a acetyl up: -49

How did COc1ccc(C(CC(=O)Nc2ccccn2)N2Cc3ccccc3C2=O)cc1 (stereo unspecified) do in these assays?
PGC1a acetyl up: -76

How did CCS(=O)(=O)Nc1ccc2c(c1)C(=O)N(C)C[C@@H](OC)[C@H](C)CN(Cc1ccccn1)[C@@H](C)CO2 do in these assays?
PGC1a acetyl up: -44

Results for CC1=NN(c2ccc(C)c(C)c2)C(=O)/C1=C\C=C\c1ccc([N+](=O)[O-])o1 ?
PGC1a acetyl up: -59

How did O=C1CSC(=Nc2ccc(Cl)cc2)N1Cc1ccco1 do in these assays?
PGC1a acetyl up: -47

What do the screens show for `CC1=NN(C(=O)c2ccc(C)cc2)C(O)(C(F)(F)OC(F)(F)F)C1` (stereo unspecified)?
PGC1a acetyl up: 55*

What do the screens show for `COc1cccc(-c2ccc(C3[C@@H]4CN(C(=O)C5CC5)C[C@H]3N4)cc2)c1` (stereo partly specified)?
PGC1a acetyl up: 57*

Results for CCc1ccc(C(=O)Nc2cccnc2Oc2ccc(Cl)cc2)cc1 ?
PGC1a acetyl up: -87

What do the screens show for `Cc1noc(C)c1S(=O)(=O)Nc1ccc2c(c1)C(=O)N([C@@H](C)CO)C[C@@H](C)[C@@H](CN(C)CC1CCCCC1)OCCCC[C@@H](C)O2`?
PGC1a acetyl up: -85

How did C=CCOC(=O)C1=C(C)NC(SCC)=C(C#N)C1c1ccc(Cl)cc1 (stereo unspecified) do in these assays?
PGC1a acetyl up: -45

What do the screens show for `Cc1cc(OCC(=O)NNC(=O)c2cnccn2)cc(C)c1Cl`?
PGC1a acetyl up: -85

How did O=S(=O)(c1ccc(NC(=S)NCc2cccnc2)cc1)N1CCCCC1 do in these assays?
PGC1a acetyl up: 89*

Results for Cc1[nH]c2ccccc2c1C(=O)/C=C/c1ccccc1 ?
PGC1a acetyl up: -71

Results for CC1CCCN(Cc2c(O)ccc3c(=O)c(-c4nc5ccccc5s4)c(N)oc23)C1 (stereo unspecified) ?
PGC1a acetyl up: 62*

What do the screens show for `CCN(CC)C(=O)c1sc(NC(=O)c2ccncc2)c(C(=O)OC)c1C`?
PGC1a acetyl up: -52

Results for Cc1ccc(S(=O)(=O)N(CC2CO2)c2ccccc2[N+](=O)[O-])cc1 (stereo unspecified) ?
PGC1a acetyl up: -79

Results for CCOC(=O)N1CCC(N(CCN(C)C)C(=S)Nc2cccc(OC)c2)CC1 ?
PGC1a acetyl up: -45

How did CCCN(C)C[C@H]1Oc2cc(C#Cc3ccc(OC)cc3)ccc2S(=O)(=O)N([C@@H](C)CO)C[C@H]1C do in these assays?
PGC1a acetyl up: -49

How did NC(=O)c1ccc(NC(=O)C#Cc2ccccc2)cc1 do in these assays?
PGC1a acetyl up: 203*

How did CN(c1cccc(NS(=O)(=O)c2cccs2)c1)S(C)(=O)=O do in these assays?
PGC1a acetyl up: -51

How did O=C(OCCCN1CCCCC1)c1ccc(O)cc1 do in these assays?
PGC1a acetyl up: -46

Results for Cn1c(C(C#N)C(=O)c2sc3ccccc3c2Cl)nc2ccccc21 (stereo unspecified) ?
PGC1a acetyl up: -50

Results for Cc1cccc(COc2ccc(/C=C3/C(=O)N(C)C(=S)N3C)cc2)c1 ?
PGC1a acetyl up: -71

What do the screens show for `Cc1ccc(NC(=O)c2ccc([N+](=O)[O-])o2)cc1S(=O)(=O)N1CCOCC1`?
PGC1a acetyl up: 191*

What do the screens show for `CC(=O)Nc1nc(C)c(Oc2ccc(Cl)cc2)c(=O)[nH]1`?
PGC1a acetyl up: -45

What do the screens show for `COc1ccc(C#Cc2c(-c3ccccc3)n(-c3ccccc3)c3ccc(CO)cc23)cc1`?
PGC1a acetyl up: 71*

What do the screens show for `Cc1ccc2nsnc2c1NC(=O)c1ccc([N+](=O)[O-])o1`?
PGC1a acetyl up: -44

How did Cc1cccc(-n2c(=O)cc(N3CCN(c4ccc(F)cc4)CC3)[nH]c2=O)c1 do in these assays?
PGC1a acetyl up: -55

What do the screens show for `Cc1ccc(CNC(=O)C2CC(c3ccc([N+](=O)[O-])cc3)=NO2)cc1` (stereo unspecified)?
PGC1a acetyl up: 78*

How did Cn1c(CN2CCCC2)nc2cc(NC(=O)COc3ccc(Cl)cc3)ccc21 do in these assays?
PGC1a acetyl up: -52

What do the screens show for `COc1ccc(-c2ccc(C3[C@@H]4CN(Cc5cc(OC)cc(OC)c5)C[C@H]3N4)cc2)cc1` (stereo partly specified)?
PGC1a acetyl up: 121*

What do the screens show for `O=C(NCc1ccc2c(c1)OCO2)c1ccc(NC(=O)C2CCCO2)cc1` (stereo unspecified)?
PGC1a acetyl up: 66*

What do the screens show for `COc1ccc(CC2=CC(=O)c3ccccc3C2=O)cc1`?
PGC1a acetyl up: 128*

Results for COc1ccc(N=C2C(=Nc3ccc(OC)cc3)N(c3ccc(OC)cc3)C(=S)N2C(=O)c2ccc(OC)cc2)cc1 ?
PGC1a acetyl up: -46

Results for C=CCC1NS(=O)(=O)OC(CCc2ccccc2)C1O (stereo unspecified) ?
PGC1a acetyl up: 104*

Results for Cc1ccc(S(=O)(=O)N2CCCC2)cc1C(=O)O ?
PGC1a acetyl up: -59

How did O=C(NNS(=O)(=O)c1ccc(F)cc1)c1ccc(S(=O)(=O)N2CCCCC2)cc1 do in these assays?
PGC1a acetyl up: -41

Results for Cc1nnc(Nc2ccc3c(c2)OCO3)c2ccccc12 ?
PGC1a acetyl up: 84*

What do the screens show for `CCOC(=O)C1CCN(Cc2ccc(O)c3ncccc23)CC1`?
PGC1a acetyl up: 61*

Results for CCOC(=O)N1C/C(=C\c2ccccc2)C(=O)/C(=C/c2ccccc2)C1 ?
PGC1a acetyl up: 497*

Results for COc1ccc(-c2cc(C(=O)O)[nH]n2)cc1OC ?
PGC1a acetyl up: -42

What do the screens show for `CCOc1ccc(S(=O)(=O)N(C)C)cc1-c1nc2c(C(C)(C)C)nn(C)c2c(=O)[nH]1`?
PGC1a acetyl up: -48

How did c1ccc(N2CCN(C3CC4CCC3C4)CC2)cc1 (stereo unspecified) do in these assays?
PGC1a acetyl up: -53

How did Cc1cccc(-n2c(CNC(=O)c3cccc([N+](=O)[O-])c3C)n[nH]c2=S)c1 do in these assays?
PGC1a acetyl up: -46

How did Cc1ccc(S(=O)(=O)/N=C2\C=C(Nc3ccc(O)cc3)C(=O)c3ccccc32)cc1 do in these assays?
PGC1a acetyl up: -86

What do the screens show for `COc1ccccc1C(=O)/C=C/c1ccc(N2CCCCC2)c([N+](=O)[O-])c1`?
PGC1a acetyl up: 187*

How did COC(=O)C1=C(N)OC2=C(C(=O)CC(C)(C)C2)C1c1cccs1 (stereo unspecified) do in these assays?
PGC1a acetyl up: 57*

Results for CCC(=O)N(C)C[C@@H]1Oc2cc(C#Cc3cccnc3)ccc2S(=O)(=O)N([C@H](C)CO)C[C@H]1C ?
PGC1a acetyl up: -29

How did COc1ccc(N(C(=O)CCl)C(C(=O)NCCc2ccccc2)c2cccs2)cc1 (stereo unspecified) do in these assays?
PGC1a acetyl up: -61

How did Cc1noc(C)c1NC(=O)N(C)C[C@H]1OCCCC[C@@H](C)Oc2ccc(NC(=O)Cc3ccccc3)cc2C(=O)N([C@@H](C)CO)C[C@@H]1C do in these assays?
PGC1a acetyl up: -44

What do the screens show for `CCN(CC)C(=O)[C@H]1CC(CC(=O)NCc2cccc(C(F)(F)F)c2)C(=O)N2CCc3c([nH]c4ccccc34)[C@]12C` (stereo partly specified)?
PGC1a acetyl up: -54

How did O=C(COC(=O)Cc1ccc(S(=O)(=O)N2CCOCC2)s1)NCCc1ccccc1 do in these assays?
PGC1a acetyl up: -41

Results for N#Cc1ccccc1S(=O)(=O)N1CCN(Cc2cc3c(cc2Br)OCCO3)CC1 ?
PGC1a acetyl up: 105*
